Assay results as given in the EternaBench riboswitch data.

Test system: MS2 coat protein
Assay: apparent Kd, MS2 coat protein; higher = weaker binding; RNA-MaP array; FMN 200 µM where present
Outline: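 On Illumina sequencing-chip clusters, designs were transcribed by stalled E. coli RNA polymerase and titrated with SNAP-549-labelled MS2 coat protein (0.7 or 1.5 nM, doubling to 3 µM), without and then with constant ligand, in 100 mM Tris-HCl pH 7.5, 80 mM KCl, 4 mM MgCl2, BSA, DTT, yeast tRNA and Tween-20. Apparent Kd is the median of filtered per-cluster curve fits to green signal normalised to red-channel RNA signal and control-cluster median Fmax.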

[1] = designed as: OFF switch for flavin mononucleotide, no ligand
[2] = ligand present: flavin mononucleotide, designed as: OFF switch for flavin mononucleotide
[3] = designed as: ON switch for flavin mononucleotide, no ligand
[4] = ligand present: flavin mononucleotide, designed as: ON switch for flavin mononucleotide

| Sequence | apparent Kd [1] [nM] | apparent Kd [2] [nM] | apparent Kd [3] [nM] | apparent Kd [4] [nM] |
| --- | --- | --- | --- | --- |
| UUUUUGUGAGGAUAUCAGUAGUAGAACAAUAGUACUACUACUGAGAAGGCACAUGAGGAUCACCCAUGUUCCUC | 58.1 | 325 | – | – |
| AGCUACGUUUCGUAGCAGCUAGGUGAGGAUAUCCUUUUACAUGAGGAUCACCCAUGUUAGCCAUGGGAGAAGGCGCCUAGAAAG | – | – | 498 | 37.7 |
| ACUGUGUGAGGAUAUCUACGCCAUGUCUUUGACAUGGCGCAAGAGAAGGCACAUGAGGAUCACCCAUGUACUUC | 18.4 | 39.2 | – | – |
| UGCGAACAGGCUAACAUGAGGAUCACCCAUGUGGACUCAUGGUAGGAUAUCGGGAAGGAGGAAACCGAGAAGGGCCGGUGAGCU | – | – | 217 | 150 |
| UCGUUUAUACAAGGAUAUCAAUUAUAGCUAAAUUCAACAUGAGGAUCACCCAUGUAACUAUGGAGUGAGAAGGUGUAAUGACUU | – | – | 514 | 302 |
| UACAAUCUAUCUGAGGAUAUCAUGAAAAAAACAUGAGGAUCACCCAUGUGCAGGAAAACUGCAUAUGAGAAGGCAGAUAGAUUGC | – | – | 671 | 29.3 |
| UUACUAUCACAGAAGGCUAGAUAGUAUAUAGAUGGAGGAUAUGUGACAUGAGGAUCACCCAUGUUUCACCGACAUGAGGAUCAC | 17.4 | 41.6 | – | – |
| AAGUAGGUAGGAUAUGCAUAGAUAUACAUUCAUGUGGAUUUACAUGAGGAUCACCCAUGUAGAAGGACCUAAUA | 37.5 | 136 | – | – |
| CAGGUUAGAGGAUAUACGUAGGUACAGAUCUGUGUGUUCCUACAUGAGGAUCACCCAUGUAGAAGGCUAUCCUG | 69.8 | 208 | – | – |
| GCAGCAUAGUUUACUAACUGUUACAUGAGGAUCACCCAUGUUUAGGAUAUGGUCUGGAUUACAGGCCAGAAGGGAACAAGCUGC | 14.6 | 12.3 | – | – |
| CCAUGACAAAGUCAUGGAUUACGAACAUGAGGAUCACCCAUGUAGGAUAUGCUACUCAAAGAGUAGCAGAAGGACAUGUGUCUU | 32.9 | 165 | – | – |
| GCAAAGCCUGACAUGAGGAUCACCCAUGUUAGAUUGUUAUGUCAGGAUAUUGUCUAGCAACUAGACAAGAAGGGAUGCUCUGCG | – | – | 744 | 215 |
| CGUGCACAUGUAGGAUAUGGUUAUCUAUGUCUAGUUACUAGACAUAGAUAACCAGAAGGACAUGAGGAUCACCCAUGUAGCACG | 346 | 275 | – | – |
| UUGGUUGUCGUAGGAUAUGUAGGAUAUUCCUACAUGAGGAUCACCCAUGUUCGCAUGGAAGAAGGACAGAAGGACGAUGACCAC | – | – | 850 | 9.19 |
| UGGAUCAUGGGAGGAUAUCCUCAAGAGACAUGAGGAUCACCCAUGUAUUAUAAGCCUAAUGGCAUGGAGAAGGCCCAUGAUCCU | – | – | 377 | 54 |
| ACUUGCUUGCAGAAGGGUGACAUGAGGAUCACCCAUGUAGCGUGCCGGCGUAAAGUCAGCGCGCCACAGGAUAUGCAGGCCUCG | – | – | 65.8 | 44 |
| ACCCAUGUCCAAGGAUAUGUACUCACAUGAGGAUCACCCAUGUAAAAGGGAGCAGAAGGUGGUACAUGUUAGAGAAUAAUAAAC | – | – | 129 | 11.4 |
| CGAUCGUGUAGAGGAUAUGUUAAACAUGAGGAUCACCCAUGUAAGGUAGAAAUUUUUAUAAACAUACAGAAGGCUACACGAUCG | 7.32 | 5.15 | – | – |
| UCAUAAAAGAUCCUAUUUAUCUACAUGAGGAUCACCCAUGUGCAGGAUAUGCUAUAUUUAAUAAAGCAGAAGGGCAAUAACCGC | 127 | 309 | – | – |
| AAGCACAGAGGAUAUACAUGGGUGAUAAAAAAAAUGUAAAAACAUGAGGAUCACCCAUGUAGAAGGCUGUGCAA | 22.6 | 16.5 | – | – |
| GCACGGAUGGUAGGAUAUCAUUGCGAUUAGCUAUGAGAAGGGCCACAUGAGGAUCACCCAUGUCCUCUAAUUAGCCUUCCGUGC | 101 | 101 | – | – |

| Sequence | apparent Kd [1] [nM] | apparent Kd [2] [nM] | apparent Kd [3] [nM] | apparent Kd [4] [nM] |
| --- | --- | --- | --- | --- |
| UUGUUGUAUGUAGGAUAUGCAUAUUAUUAUUAUGCAGAAGGACAUGAGGAUCACCCAUGUAUGUUAUUAUUAUAUGUUAUAUAU | 27.6 | 35.6 | – | – |
| UGUCAUAUAUAGAAGGGUAGUAGGGUUUUACAUGAGGAUCACCCAUGUAUUAUAGGAUAUGUGUAAAGUUAUUAUUAAAGUAAA | 29.1 | 21.5 | – | – |
| UGAUAGCACAGAGGAUAUGCGUAGUGUUAUCACUACAUGAGGAUCACCCAUGUAGAAGGCUGUGCUAUCUAAGUCGGAAACGAC | 6.33 | 7.44 | – | – |
| GAGUUUACGUUUGUCACUUUGCGAGAGGAUAUGGAAAACUUGACAUGAGGAUCACCCAUGUUUUAUCAGAAGGCUCGAGUACGA | – | – | 10.2 | 6.09 |
| CUAUGUUAGCAGGAUAUGCCAUUAUUCUUUUUCGCAGAAGGGCUUACAUGAGGAUCACCCAUGUUACAUUUCUU | 15 | 36.5 | – | – |
| GAGAAGUCAGGAUAUCCAUGGCGGCACUUGCGUGGUGGCGUGGAGAAGGGACAUGAGGAUCACCCAUGUAAAGU | 49.8 | 39.1 | – | – |
| UUAAGGGACUGAGGAUAUACAUGAAUUAUUUUUGUAGAAGGCAGAUUGUUAGUUUAUUCACUAUACAUGAGGAUCACCCAUGUU | 27.4 | 20.1 | – | – |
| AAAUCAGCAGGAUAUGCGAUGUUGUGCUAGAUAGCGGGACCACAUGAGGAUCACCCAUGUAGAAGGGCUAGAUA | 51.4 | 18.9 | – | – |
| AAAUUAAGAAGAGGAUAUUGACAUGAGGAUCACCCAUGUAUUUGGGAGUGUUUACUGAAUUCUUACGAGAAGGUUUACGAACUU | 278 | 211 | – | – |
| GUGUAGCAAGGAUAUACAUGAGGAUCACCCAUGUGAAUAAGAUAGAAUAAGAUAAAGUGUAGAAGGUGCAGUGU | 39 | 34.4 | – | – |
| GCCAAGUCAGGAUAUACAUGAGGAUCACCCAUGUAGGACGCUAUUUUGAUCUUGGUAGGUAGAAGGGACAUGGG | 24.2 | 21.2 | – | – |
| GUAAGAAAUACAGGAUAUGUUAGUUUUAAGUGUAUUGGUUAUUACUUAAUUACAGAAGGGUAUUACAUGAGGAUCACCCAUGUA | – | – | 14.8 | 9.06 |
| CGGCCGCUACGCCGGCUCGACGCACAGGAUAUGCUGUUACAUGAGGAUCACCCAUGUGGCCAUGAGCAGAAGGGUGAUUCGCGA | – | – | 48.9 | 30.9 |
| GACUUCUCUGAGGAUAUUGCAUCAUACGAUUUAUAAGAAGGCAGAACAUGAGGAUCACCCAUGUGGGUUUCUAG | 59 | 108 | – | – |
| ACUAUACGAGGAUAUACUGACGGGCCUCAGGCGUCCAUGAGACAUGAGGAUCACCCAUGUAGAAGGCGUAUACU | 174 | 52 | – | – |
| UAAAUUUUGUAAGGAUAUACACGAGAUUCAAGUGUAGAAGGUACUUACAUGAGGAUCACCCAUGUAUACAUGGAUAAUAGAUAU | – | – | 436 | 141 |
| GUGGGAAUCACAGGAUAUACAUGCGCCGCUUCGUUCUACAUGAGGAUCACCCAUGUGUGGUCCGUGUAGAAGGGUGUUUGUCAC | – | – | 45.6 | 30.1 |
| ACAUUAGAAGAGAAGGUUCAUACUAUUAUCAACAUACAUGAGGAUCACCCAUGUUGGUGAUUAAGAAAGGAUAUUUAUAACACU | 23.1 | 20.6 | – | – |
| AAGAAAGAAACGUAGGAUAUCAAGAAUAUAACAUGAGGAUCACCCAUGUAAAUACGAAAGUAUAAUGAGAAGGAUGGAUGAUCUUC | – | – | 102 | 83.4 |
| UUGAGGUAGGAGAAGGACAGAGGCGGAAACACAAACAUGAGGAUCACCCAUGUAGGAUAUCCUAACUAACGAGAAUACCUCAAG | 6.36 | 6.89 | – | – |
| CGAGUGUAAGGAUAUUCGGCGCCAGGGAACAACCUAGCGUAGAAGAAGGUACAUGAGGAUCACCCAUGUGGUUA | 269 | 22.4 | – | – |
